# Laboratory results published in ChEMBL document CHEMBL3797022, “New applications for known drugs: Human glycogen synthase kinase 3 inhibitors as modulators of Aspergillus fumigatus growth” (Eur J Med Chem, 2016).
# The source made the active and inactive calls. The calls are words filed in the database; no cut-off is given here.
# Assays:
# Aspergillus nidulans [1] = test: Anifungal activity against Aspergillus nidulans MAD4096 assessed as growth inhibition after 72 hrs by Neubauer chamber analysis; format: functional, organism-based
# In short: (§1)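 A. nidulans prototroph strains (wild type MAD4096; crzAΔ MAD4100) were point-inoculated with 10^3 conidia, counted by Neubauer chamber, onto 1 ml AMM. The medium contained inhibitor from a 50 mM DMSO stock added to the melted agar, with a matching DMSO control. Colonial growth was evaluated photographically after 72 h at 37°C.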
# Aspergillus nidulans [2] = test: Anifungal activity against Aspergillus nidulans MAD4097 deficient in sltA assessed as reduction in colonial diameter at 50 uM after 72 hrs by Neubauer chamber analysis; format: functional, organism-based
# In short: (§2)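 A. nidulans sltA-deleted prototroph MAD4097, alongside wild-type MAD4096 and crzA-null MAD4100, tested on solid minimal medium (AMM) containing increasing inhibitor concentrations, added from DMSO stock (stock 50 mM); equal DMSO in control medium. 10^3 spores (Neubauer chamber count) centrally inoculated per well; 37°C for 72 h, colonies then photographed and colonial growth evaluated.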
# Aspergillus nidulans [3] = test: Anifungal activity against Aspergillus nidulans MAD4100 deficient in crzA assessed as growth inhibition after 72 hrs by Neubauer chamber analysis; format: functional, organism-based; in short: as §1
# Aspergillus fumigatus [4] = test: Anifungal activity against Aspergillus fumigatus CBS144 assessed as growth inhibition at 100 uM after 48 to 72 hrs by Neubauer chamber analysis; format: functional, organism-based
# In short: (§3)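 A. fumigatus wild-type prototroph conidia were used, 10^3 spores counted by Neubauer chamber and inoculated centrally onto 1 ml AMM. Inhibitors were dissolved in DMSO from 50 mM stocks and added to melted medium, with a DMSO-only control. Colonial growth was scored at 37°C after 48 and 72 h.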
# Aspergillus fumigatus [5] = test: Anifungal activity against Aspergillus fumigatus CM237 assessed as growth inhibition at 100 uM after 48 to 72 hrs by Neubauer chamber analysis; format: functional, organism-based; in short: as §3
# Aspergillus fumigatus [6] = test: Anifungal activity against Aspergillus fumigatus AF293 assessed as growth inhibition at 100 uM after 48 to 72 hrs by Neubauer chamber analysis; format: functional; in short: as §3
# Aspergillus fumigatus [7] = test: Anifungal activity against Aspergillus fumigatus CBS144 assessed as growth inhibition at 5 uM after 48 to 72 hrs by Neubauer chamber analysis; format: functional, organism-based
# In short: (§4)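 Wild-type prototroph A. fumigatus strains (CM237, AF293, CBS144) grown on solid minimal medium (AMM) with inhibitor added from DMSO stock (stock 50 mM); DMSO-only medium as control. 10^3 spores (counted by Neubauer chamber) centrally point-inoculated per well; incubated at 37°C, colonial growth scored after 48 and 72 h.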
# Aspergillus fumigatus [8] = test: Anifungal activity against Aspergillus fumigatus AF293 assessed as growth inhibition at 5 uM after 72 hrs by Neubauer chamber analysis; format: functional; in short: as §4
# Aspergillus nidulans [9] = test: Anifungal activity against Aspergillus nidulans MAD4097 deficient in sltA assessed as growth inhibition after 72 hrs by Neubauer chamber analysis; format: functional, organism-based; in short: as §2
# Aspergillus fumigatus [10] = test: Anifungal activity against Aspergillus fumigatus AF293 assessed as growth inhibition at 5 uM after 48 hrs by Neubauer chamber analysis; format: functional; in short: as §4
# Aspergillus fumigatus [11] = test: Anifungal activity against Aspergillus fumigatus CM237 assessed as growth inhibition at 5 uM after 72 hrs by Neubauer chamber analysis; format: functional, organism-based; in short: as §4
# Aspergillus fumigatus [12] = test: Anifungal activity against Aspergillus fumigatus CM237 assessed as growth inhibition at 5 uM after 48 hrs by Neubauer chamber analysis; format: functional, organism-based; in short: as §4
# [13] = target: Glycogen synthase kinase-3 beta (Homo sapiens, UniProt P49841); test: Inhibition of human recombinant GSK3beta expressed in Escherichia coli using GS-1 as substrate incubated for 20 mins by gamma[32P]ATP-based scintillation counting analysis
# Aspergillus nidulans [14] = test: Anifungal activity against Aspergillus nidulans MAD4097 deficient in sltA assessed as reduction in colonial diameter at 10 uM after 72 hrs by Neubauer chamber analysis; format: functional; settings: MAD4097, 72 h; in short: as §2
# Aspergillus fumigatus [15] = test: Anifungal activity against Aspergillus fumigatus CBS144 assessed as growth inhibition at 50 uM after 48 to 72 hrs by Neubauer chamber analysis; format: functional, organism-based; in short: as §3
# Aspergillus nidulans [16] = test: Anifungal activity against Aspergillus nidulans MAD4096 assessed as growth inhibition at 50 uM after 72 hrs by Neubauer chamber analysis; format: functional, organism-based; in short: as §1
# Aspergillus fumigatus [17] = test: Anifungal activity against Aspergillus fumigatus AF293 assessed as growth inhibition at 50 uM after 48 to 72 hrs by Neubauer chamber analysis; format: functional; in short: as §3
# Aspergillus fumigatus [18] = test: Anifungal activity against Aspergillus fumigatus CM237 assessed as growth inhibition at 50 uM after 48 to 72 hrs by Neubauer chamber analysis; format: functional, organism-based; in short: as §3
# Sequence of Glycogen synthase kinase-3 beta (P49841 whole entry): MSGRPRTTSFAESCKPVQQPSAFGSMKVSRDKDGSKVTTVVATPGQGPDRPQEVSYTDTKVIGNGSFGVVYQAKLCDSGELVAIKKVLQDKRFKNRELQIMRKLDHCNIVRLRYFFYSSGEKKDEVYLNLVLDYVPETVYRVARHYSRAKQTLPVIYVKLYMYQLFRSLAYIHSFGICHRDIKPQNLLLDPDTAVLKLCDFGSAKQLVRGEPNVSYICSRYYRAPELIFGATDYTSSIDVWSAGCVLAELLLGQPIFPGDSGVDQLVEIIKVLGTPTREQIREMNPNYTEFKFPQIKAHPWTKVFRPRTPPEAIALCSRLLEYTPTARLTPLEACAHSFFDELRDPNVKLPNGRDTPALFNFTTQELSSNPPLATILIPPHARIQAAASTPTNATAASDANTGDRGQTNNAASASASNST
smiles,measurement,setting,value
O=c1sn(-c2cccc3ccccc23)c(=O)n1Cc1ccccc1,growth inhibition (GI),Aspergillus nidulans [1],inactive
same,inhibition,Aspergillus nidulans [2],Active
same,growth inhibition (GI),Aspergillus nidulans [3],inactive
same,growth inhibition (GI),Aspergillus fumigatus [4],inactive
same,growth inhibition (GI),Aspergillus fumigatus [5],inactive
same,growth inhibition (GI),Aspergillus fumigatus [6],inactive
O=C(CCl)c1scc(Br)c1Br,growth inhibition (GI),Aspergillus fumigatus [7],Active
same,growth inhibition (GI),Aspergillus fumigatus [8],inactive
same,growth inhibition (GI),Aspergillus nidulans [3],inactive
same,growth inhibition (GI),Aspergillus nidulans [9],Active
same,growth inhibition (GI),Aspergillus fumigatus [10],Active
same,growth inhibition (GI),Aspergillus fumigatus [11],inactive
same,growth inhibition (GI),Aspergillus fumigatus [12],Active
CCCCCCCCCCCC(=O)NNC(=O)c1c(O)c2ccccc2n(CC)c1=O,IC50,[13],2800 nM
same,growth inhibition (GI),Aspergillus nidulans [1],inactive
same,growth inhibition (GI),Aspergillus nidulans [3],inactive
COc1ccc(CNC(=O)Nc2nc(C)c(C(C)=O)s2)cc1,IC50,[13],600 nM
same,growth inhibition (GI),Aspergillus nidulans [1],inactive
same,growth inhibition (GI),Aspergillus nidulans [3],inactive
Cn1sc(=O)n(Cc2ccccc2)c1=O,inhibition at 10 µM,Aspergillus nidulans [14],50%
same,growth inhibition (GI),Aspergillus nidulans [3],inactive
same,growth inhibition (GI),Aspergillus fumigatus [15],Active
same,growth inhibition (GI),Aspergillus nidulans [16],Active
same,growth inhibition (GI),Aspergillus fumigatus [17],Active
same,growth inhibition (GI),Aspergillus fumigatus [18],Active
